# Experimental data pooled from the literature.
# Protocols differ between the studies behind these lines.
# Target: Serine/threonine-protein kinase ULK1 (ULK1, Homo sapiens, UniProt O75385)
# Observed: enzyme activity
# Mode: inhibitor
# One construct used (O75385 1-1050): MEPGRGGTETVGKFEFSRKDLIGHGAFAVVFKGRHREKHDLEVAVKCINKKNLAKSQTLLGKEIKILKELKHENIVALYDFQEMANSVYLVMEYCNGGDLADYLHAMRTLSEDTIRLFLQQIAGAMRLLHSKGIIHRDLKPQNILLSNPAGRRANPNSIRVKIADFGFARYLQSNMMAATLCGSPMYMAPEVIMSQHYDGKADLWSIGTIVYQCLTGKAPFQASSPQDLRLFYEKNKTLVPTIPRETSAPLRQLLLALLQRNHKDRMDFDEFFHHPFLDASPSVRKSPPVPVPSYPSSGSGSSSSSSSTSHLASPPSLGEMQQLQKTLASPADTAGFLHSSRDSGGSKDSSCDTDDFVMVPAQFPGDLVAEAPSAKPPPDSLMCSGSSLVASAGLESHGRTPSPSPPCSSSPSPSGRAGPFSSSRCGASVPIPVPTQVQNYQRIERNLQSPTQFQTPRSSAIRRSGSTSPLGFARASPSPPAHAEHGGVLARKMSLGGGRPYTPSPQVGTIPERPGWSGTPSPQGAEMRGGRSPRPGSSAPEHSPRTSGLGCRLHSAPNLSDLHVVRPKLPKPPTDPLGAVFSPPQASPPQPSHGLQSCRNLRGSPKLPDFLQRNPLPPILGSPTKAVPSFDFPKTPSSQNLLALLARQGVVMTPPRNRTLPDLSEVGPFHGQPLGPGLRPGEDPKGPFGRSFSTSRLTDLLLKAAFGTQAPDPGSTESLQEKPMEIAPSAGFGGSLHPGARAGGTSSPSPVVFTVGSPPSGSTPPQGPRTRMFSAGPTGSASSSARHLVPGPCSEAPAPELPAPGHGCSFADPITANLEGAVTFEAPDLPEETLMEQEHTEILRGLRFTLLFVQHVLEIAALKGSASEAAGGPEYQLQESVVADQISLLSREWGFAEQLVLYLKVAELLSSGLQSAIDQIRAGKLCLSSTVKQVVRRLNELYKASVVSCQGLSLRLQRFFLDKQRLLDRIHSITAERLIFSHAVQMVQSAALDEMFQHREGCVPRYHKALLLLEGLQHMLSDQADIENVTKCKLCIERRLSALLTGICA
Structure (SMILES),technique,tested at,remaining activity
Cc1ccc(C(=O)Nc2ccc(CN3CCN(C)CC3)c(C(F)(F)F)c2)cc1C#Cc1cnc2cccnn12,,23.5 nM,76%
O=C(NCCCNc1nc(Nc2cccc(NC(=O)N3CCCC3)c2)ncc1C1CC1)C1CCC1,radiometric,1 µM,17%
COc1cc(Cl)c(C(=O)N[C@@H](CN[C@H]2CC[C@@H](N)CC2)Cc2ccc(C#N)cc2)cc1-c1ccc(CN[C@H](C)c2ccc(C)cc2)o1,,1 µM,95%
Cc1sc(C(=O)NC2COC2)cc1-n1cc(NC(=O)Nc2c(F)cccc2Cl)cn1,,10 µM,77.3%
COc1cc(Nc2cnc(C#N)c(O[C@H](C)CN(C)C)n2)ncc1-c1cnn(C)c1,radiometric,1 µM,60%
O=C(Nc1cnn(-c2csc(C(=O)NC3COC3)c2)c1)Nc1c(F)cccc1Cl,,5 µM,93.9%
Cc1nn(CC(F)(F)F)cc1Nc1nccc(NCc2ccc(S(N)(=O)=O)cc2)n1,radiometric,1 µM,99%
CC(C)(O)[C@H]1CC[C@H](Nc2ccc3ncc(-c4cccc(C(F)(F)F)c4)n3n2)CC1,,1 µM,96.2%
